Data taken from ChEMBL document CHEMBL1149125, “Synthesis and biological evaluation in human monocyte-derived macrophages of N-(N-acetyl-L-cysteinyl)-S-acetylcysteamine analogues with potent antioxidant and anti-HIV activities” (2004).

Test: Effective dose against human immuno deficiency virus-1/Ba-L in vitro in human monocyte-derived macrophages (MDM) cells
Format: functional
Conditions: for EC50: read-out: ED50 (the source's name)
Method in brief: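 Primary human monocytes (elutriated, ≥95% pure) differentiated 7 days into MDM in DMEM/10% heat-inactivated FCS; 1 million cells pretreated 1 h with a range of concentrations, then infected with HIV-1/BaL (10 000 TCID50, moi 0.01) for 24 h at 37 °C, washed, refed; medium and drug renewed twice weekly. Supernatant RT activity summed as cumulative RT; ED50/70/90 by Chou software; triplicate, two donors.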

Compound | EC50 [µM] | ED70 [µM] | ED90 [µM]
CC(=O)N[C@@H](CS)C(=O)NCCSC(=O)C(C)(C)C | 145 | 185 | 270
CC(=O)N[C@@H](CSC(=O)c1ccccc1)C(=O)NCCSC(=O)C(C)C | 165 | 205 | 285
CC(=O)N[C@@H](CSC(C)=O)C(=O)NCCSC(=O)C(C)C | 45 | 55 | 80
CC(=O)N[C@@H](CS)C(=O)NCCSC(=O)C(C)C | 110 | 175 | 380

The remaining compounds from weak to strong by EC50, led by results:

EC50 [µM] | Compound | ED70 [µM] | ED90 [µM]
45 | CC(=O)N[C@@H](CS)C(=O)NCCSC(C)=O | 80 | 195
40 | CC(=O)N[C@@H](CS)C(=O)NCCS | 75 | 200
